Assays:
Type in all cases: functional
[1] = tested on: HCT-15; assay: Growth inhibition of human HCT15 cells at 10 uM after 48 hrs by coulter counting; conditions: HCT-15, 48 h, read-out: GI
Procedure, shortened: (§1)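 Single-dose primary screen across the full NCI 60-cell-line panel. Stocks were made in DMSO and diluted in PBS to a final DMSO below 1%. Cultures at 6 × 10⁴ cells/ml were run in duplicate wells alongside PBS/DMSO vehicle controls at 37 °C in humidified 5% CO₂. Data were expressed as percent growth of treated cells.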

[2] = tested on: UACC-257; assay: Growth inhibition of human UACC257 cells at 10 uM after 48 hrs by coulter counting; conditions: UACC-257, 48 h, read-out: GI
Procedure, shortened: (§2)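 Single-dose screen in the NCI 60 human tumor cell line panel (nine subpanels). Compounds dissolved in DMSO and diluted in phosphate buffered saline, keeping final DMSO below 1%. Added in duplicate wells to cells at 6 × 10⁴ cells/ml. Controls held PBS and DMSO at matching dilutions. Incubated at 37 °C, humidified, 5% CO₂. Reported as percent growth of treated cells.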

[3] = tested on: UACC-62; assay: Growth inhibition of human UACC62 cells at 10 uM after 48 hrs by coulter counting; conditions: UACC-62, 48 h, read-out: GI; procedure, shortened: as §2
[4] = tested on: CCRF-CEM; assay: Growth inhibition of human CCRF-CEM cells at 10 uM after 48 hrs by coulter counting; conditions: read-out: GI; procedure, shortened: as §1
[5] = tested on: HL-60(TB); assay: Growth inhibition of human HL-60(TB) cells at 10 uM after 48 hrs by coulter counting; conditions: HL-60, 48 h, read-out: GI
Procedure, shortened: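 Test compound was dissolved in DMSO and diluted in phosphate-buffered saline to a final DMSO level below 1%. Dilutions were plated in duplicate with cell culture at 6 × 10⁴ cells/ml. Vehicle controls held PBS and DMSO at matching dilutions. Incubation was at 37 °C, humidified, under 5% CO₂. Data were reported as percent growth of treated cells.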

[6] = tested on: K562; assay: Growth inhibition of human K562 cells at 10 uM after 48 hrs by coulter counting; conditions: K562, 48 h, read-out: GI; procedure, shortened: as §1
[7] = tested on: MOLT-4; assay: Growth inhibition of human MOLT4 cells at 10 uM after 48 hrs by coulter counting; conditions: MOLT-4, 48 h, read-out: GI; procedure, shortened: as §1
[8] = tested on: RPMI-8226; assay: Growth inhibition of human RPMI8226 cells at 10 uM after 48 hrs by coulter counting; conditions: RPMI-8226, 48 h, read-out: GI; procedure, shortened: as §1
[9] = tested on: A549; assay: Growth inhibition of human A549 cells at 10 uM after 48 hrs by coulter counting; conditions: A549, 48 h, read-out: GI; procedure, shortened: as §1
[10] = tested on: EKVX; assay: Growth inhibition of human EKVX cells at 10 uM after 48 hrs by coulter counting; conditions: read-out: GI; procedure, shortened: as §1
[11] = tested on: HOP-62; assay: Growth inhibition of human HOP62 cells at 10 uM after 48 hrs by coulter counting; conditions: HOP-62, 48 h, read-out: GI; procedure, shortened: as §1
[12] = tested on: NCI-H226; assay: Growth inhibition of human NCI-H226 cells at 10 uM after 48 hrs by coulter counting; conditions: NCI-H226, 48 h, read-out: GI; procedure, shortened: as §1
[13] = tested on: NCI-H23; assay: Growth inhibition of human NCI-H23 cells at 10 uM after 48 hrs by coulter counting; conditions: NCI-H23, 48 h, read-out: GI; procedure, shortened: as §1
[14] = Growth inhibition of human NCI-322M cells at 10 uM after 48 hrs by coulter counting; conditions: read-out: GI; procedure, shortened: as §1
[15] = tested on: NCI-H460; assay: Growth inhibition of human NCI-H460 cells at 10 uM after 48 hrs by coulter counting; conditions: NCI-H460, 48 h, read-out: GI; procedure, shortened: as §1
[16] = tested on: NCI-H522; assay: Growth inhibition of human NCI-H522 cells at 10 uM after 48 hrs by coulter counting; conditions: NCI-H522, 48 h, read-out: GI; procedure, shortened: as §1
[17] = tested on: HCT-116; assay: Growth inhibition of human HCT116 cells at 10 uM after 48 hrs by coulter counting; conditions: HCT-116, 48 h, read-out: GI; procedure, shortened: as §1
[18] = tested on: HT-29; assay: Growth inhibition of human HT-29 cells at 10 uM after 48 hrs by coulter counting; conditions: HT-29, 48 h, read-out: GI; procedure, shortened: as §1
[19] = tested on: KM12; assay: Growth inhibition of human KM12 cells at 10 uM after 48 hrs by coulter counting; conditions: KM12, 48 h, read-out: GI; procedure, shortened: as §1
[20] = tested on: SF-268; assay: Growth inhibition of human SF268 cells at 10 uM after 48 hrs by coulter counting; conditions: SF-268, 48 h, read-out: GI; procedure, shortened: as §1
[21] = tested on: SF-295; assay: Growth inhibition of human SF295 cells at 10 uM after 48 hrs by coulter counting; conditions: SF-295, 48 h, read-out: GI; procedure, shortened: as §1
[22] = tested on: SNB-19; assay: Growth inhibition of human SNB19 cells at 10 uM after 48 hrs by coulter counting; conditions: SNB-19, 48 h, read-out: GI; procedure, shortened: as §1
[23] = tested on: SNB-75; assay: Growth inhibition of human SNB75 cells at 10 uM after 48 hrs by coulter counting; conditions: SNB-75, 48 h, read-out: GI; procedure, shortened: as §1
[24] = tested on: U-251; assay: Growth inhibition of human U251 cells at 10 uM after 48 hrs by coulter counting; conditions: U-251, 48 h, read-out: GI; procedure, shortened: as §2
[25] = tested on: LOX IMVI; assay: Growth inhibition of human LOXIMVI cells at 10 uM after 48 hrs by coulter counting; conditions: read-out: GI; procedure, shortened: as §1
[26] = tested on: M14; assay: Growth inhibition of human M14 cells at 10 uM after 48 hrs by coulter counting; conditions: M14, 48 h, read-out: GI; procedure, shortened: as §1
[27] = tested on: MDA-MB-435; assay: Growth inhibition of human MDA-MB-435 cells at 10 uM after 48 hrs by coulter counting; conditions: MDA-MB-435, 48 h, read-out: GI; procedure, shortened: as §1
[28] = tested on: SK-MEL-2; assay: Growth inhibition of human SK-MEL-2 cells at 10 uM after 48 hrs by coulter counting; conditions: SK-MEL-2, 48 h, read-out: GI; procedure, shortened: as §1
[29] = tested on: SK-MEL-28; assay: Growth inhibition of human SK-MEL-28 cells at 10 uM after 48 hrs by coulter counting; conditions: SK-MEL-28, 48 h, read-out: GI; procedure, shortened: as §1
[30] = tested on: SK-MEL-5; assay: Growth inhibition of human SK-MEL-5 cells at 10 uM after 48 hrs by coulter counting; conditions: SK-MEL-5, 48 h, read-out: GI; procedure, shortened: as §1
[31] = tested on: NCI/ADR-RES; assay: Growth inhibition of human NCI/ADR-RES cells at 10 uM after 48 hrs by coulter counting; conditions: read-out: GI; procedure, shortened: as §1
[32] = tested on: A498; assay: Growth inhibition of human A498 cells at 10 uM after 48 hrs by coulter counting; conditions: A498, 48 h, read-out: GI; procedure, shortened: as §1
[33] = tested on: ACHN; assay: Growth inhibition of human ACHN cells at 10 uM after 48 hrs by coulter counting; conditions: read-out: GI; procedure, shortened: as §1
[34] = tested on: CAKI-1; assay: Growth inhibition of human Caki1 cells at 10 uM after 48 hrs by coulter counting; conditions: CAKI-1, 48 h, read-out: GI; procedure, shortened: as §1
[35] = tested on: UO-31; assay: Growth inhibition of human UO31 cells at 10 uM after 48 hrs by coulter counting; conditions: UO-31, 48 h, read-out: GI; procedure, shortened: as §2
[36] = tested on: DU-145; assay: Growth inhibition of human DU145 cells at 10 uM after 48 hrs by coulter counting; conditions: DU-145, 48 h, read-out: GI; procedure, shortened: as §1
[37] = tested on: MCF7; assay: Growth inhibition of human MCF7 cells at 10 uM after 48 hrs by coulter counting; conditions: MCF7, 48 h, read-out: GI; procedure, shortened: as §1
[38] = tested on: BT-549; assay: Growth inhibition of human BT549 cells at 10 uM after 48 hrs by coulter counting; conditions: BT-549, 48 h, read-out: GI; procedure, shortened: as §1
[39] = tested on: T47D; assay: Growth inhibition of human T47D cells at 10 uM after 48 hrs by coulter counting; conditions: read-out: GI; procedure, shortened: as §2
[40] = tested on: OVCAR-8; assay: Growth inhibition of human OVCAR8 cells at 10 uM after 48 hrs by coulter counting; conditions: OVCAR-8, 48 h, read-out: GI; procedure, shortened: as §1
[41] = tested on: 786-0; assay: Growth inhibition of human 786-0 cells at 10 uM after 48 hrs by coulter counting; conditions: 786-0, 48 h, read-out: GI; procedure, shortened: as §1
[42] = tested on: SN12C; assay: Growth inhibition of human SN12C cells at 10 uM after 48 hrs by coulter counting; conditions: read-out: GI; procedure, shortened: as §1
[43] = tested on: TK-10; assay: Growth inhibition of human TK10 cells at 10 uM after 48 hrs by coulter counting; conditions: TK-10, 48 h, read-out: GI; procedure, shortened: as §2

**Q.** For `CCN1CC2=C(N=C3SC=C(C)N3C2c2ccc(OC)cc2)/C(=C/c2ccc(OC)cc2)C1` (stereo not drawn), which inhibition of growth at 10 µM [1] is on record?
**A.** > 10%

**Q.** What about the inhibition of growth at 10 µM [2] of the same compound?
**A.** > 10%

**Q.** What about the inhibition of growth at 10 µM [3] of the same compound?
**A.** > 10%

**Q.** And the inhibition of growth at 10 µM [4]?
**A.** > 10%

**Q.** And the inhibition of growth at 10 µM [5]?
**A.** > 10%

**Q.** What about the inhibition of growth at 10 µM [6] of the same compound?
**A.** > 10%

**Q.** What about the inhibition of growth at 10 µM [7] of the same compound?
**A.** > 10%

**Q.** What about the inhibition of growth at 10 µM [8] of the same compound?
**A.** > 10%

**Q.** What about the inhibition of growth at 10 µM [9] of the same compound?
**A.** > 10%

**Q.** And the inhibition of growth at 10 µM [10]?
**A.** > 10%

**Q.** And the inhibition of growth at 10 µM [11]?
**A.** > 10%

**Q.** What about the inhibition of growth at 10 µM [12] of the same compound?
**A.** > 10%

**Q.** What about the inhibition of growth at 10 µM [13] of the same compound?
**A.** > 10%

**Q.** And the inhibition of growth at 10 µM [14]?
**A.** > 10%

**Q.** And the inhibition of growth at 10 µM [15]?
**A.** > 10%

**Q.** What about the inhibition of growth at 10 µM [16] of the same compound?
**A.** > 10%

**Q.** And the inhibition of growth at 10 µM [17]?
**A.** > 10%

**Q.** What about the inhibition of growth at 10 µM [18] of the same compound?
**A.** > 10%

**Q.** And the inhibition of growth at 10 µM [19]?
**A.** > 10%

**Q.** And the inhibition of growth at 10 µM [20]?
**A.** > 10%

**Q.** And the inhibition of growth at 10 µM [21]?
**A.** > 10%

**Q.** What about the inhibition of growth at 10 µM [22] of the same compound?
**A.** > 10%

**Q.** And the inhibition of growth at 10 µM [23]?
**A.** 12.5%

**Q.** And the inhibition of growth at 10 µM [24]?
**A.** > 10%

**Q.** What about the inhibition of growth at 10 µM [25] of the same compound?
**A.** > 10%

**Q.** And the inhibition of growth at 10 µM [26]?
**A.** > 10%

**Q.** What about the inhibition of growth at 10 µM [27] of the same compound?
**A.** > 10%

**Q.** And the inhibition of growth at 10 µM [28]?
**A.** > 10%

**Q.** What about the inhibition of growth at 10 µM [29] of the same compound?
**A.** > 10%

**Q.** What about the inhibition of growth at 10 µM [30] of the same compound?
**A.** > 10%

**Q.** And the inhibition of growth at 10 µM [31]?
**A.** > 10%

**Q.** What about the inhibition of growth at 10 µM [32] of the same compound?
**A.** > 10%

**Q.** And the inhibition of growth at 10 µM [33]?
**A.** > 10%

**Q.** What about the inhibition of growth at 10 µM [34] of the same compound?
**A.** > 10%

**Q.** What about the inhibition of growth at 10 µM [35] of the same compound?
**A.** 35.5%

**Q.** What about the inhibition of growth at 10 µM [36] of the same compound?
**A.** > 10%

**Q.** What about the inhibition of growth at 10 µM [37] of the same compound?
**A.** > 10%

**Q.** And the inhibition of growth at 10 µM [38]?
**A.** > 10%

**Q.** And the inhibition of growth at 10 µM [39]?
**A.** > 10%

**Q.** And the inhibition of growth at 10 µM [40]?
**A.** > 10%

**Q.** And the inhibition of growth at 10 µM [41]?
**A.** > 10%

**Q.** What about the inhibition of growth at 10 µM [42] of the same compound?
**A.** > 10%

**Q.** What about the inhibition of growth at 10 µM [43] of the same compound?
**A.** > 10%

— ChEMBL document CHEMBL1926614, “Substituted thiazoles V. synthesis and antitumor activity of novel thiazolo[2,3-b]quinazoline and pyrido[4,3-d]thiazolo[3,2-a]pyrimidine analogues” (2012)
